Data: ChEMBL document CHEMBL1145813, “Synthesis and evaluation of 11C-labeled 6-substituted 2-arylbenzothiazoles as amyloid imaging agents” (J Med Chem, 2003)

Key:
[1] = Ratio of percent injected dose per gram of compound to Swiss-Webster mice brain after 2 min and 30 min of intravenous injection; type: functional
How it was run: (§1)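 Female Swiss-Webster mice (23–35 g) received 0.37–3.7 MBq of high specific activity (>7.4 GBq/μmol) 11C-labeled derivative by lateral tail vein, in ≤0.10 mL of 93% isotonic saline/7% ethanol. Mice were killed at 2 or 30 min, and whole brain minus cerebellum was gamma-counted and decay-corrected against injectate standards. %ID/g was multiplied by body weight (kg). The 2 min/30 min ratio was taken from these values.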

[2] = Apparent lipophilicity was determined
[3] = Percent injected dose per gram of compound to Swiss-Webster mice brain was measured after 30 min of intravenous injection; type: functional, Mus musculus; how it was run: as §1
[4] = target: Amyloid-beta precursor protein (Homo sapiens, UniProt P05067); experiment: Binding affinity for Amyloid beta 1-40 aggregates in competition with [N-methyl-3H] BTA-1.
[5] = Percent injected dose per gram of compound to Swiss-Webster mice brain was measured after 2 min of intravenous injection; type: functional, Mus musculus; how it was run: as §1

Sequence of Amyloid-beta precursor protein (P05067 whole entry): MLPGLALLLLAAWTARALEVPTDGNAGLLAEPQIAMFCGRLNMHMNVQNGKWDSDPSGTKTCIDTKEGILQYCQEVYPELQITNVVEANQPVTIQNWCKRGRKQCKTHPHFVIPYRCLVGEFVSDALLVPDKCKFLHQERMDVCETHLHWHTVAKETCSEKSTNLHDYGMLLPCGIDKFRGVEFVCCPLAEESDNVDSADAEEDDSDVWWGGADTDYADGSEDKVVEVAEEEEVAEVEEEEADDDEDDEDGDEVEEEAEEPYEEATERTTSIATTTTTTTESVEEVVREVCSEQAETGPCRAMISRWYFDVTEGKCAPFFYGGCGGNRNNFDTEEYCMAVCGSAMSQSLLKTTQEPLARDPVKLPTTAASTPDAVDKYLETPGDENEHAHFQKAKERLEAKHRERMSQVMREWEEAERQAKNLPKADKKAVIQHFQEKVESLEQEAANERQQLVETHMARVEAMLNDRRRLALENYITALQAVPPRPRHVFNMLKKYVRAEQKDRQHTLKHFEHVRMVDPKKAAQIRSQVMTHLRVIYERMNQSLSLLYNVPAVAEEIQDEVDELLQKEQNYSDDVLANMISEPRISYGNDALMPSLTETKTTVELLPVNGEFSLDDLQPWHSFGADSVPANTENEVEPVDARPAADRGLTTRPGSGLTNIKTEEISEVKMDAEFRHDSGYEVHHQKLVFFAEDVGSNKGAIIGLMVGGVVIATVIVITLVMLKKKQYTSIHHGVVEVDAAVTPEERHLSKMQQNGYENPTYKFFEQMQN

Structure (SMILES): CNc1ccc(-c2nc3ccc(C#N)cc3s2)cc1
- Ratio [1]: 5
- chromatographic logD [2]: 2.5
- ID [3]: 0.063%
- Ki [4]: 8.6 nM
- ID [5]: 0.32%

Structure (SMILES): Nc1ccc(-c2nc3ccc(Br)cc3s2)cc1
- chromatographic logD [2]: 2.9
- Ki [4]: 7.2 nM

Structure (SMILES): CNc1ccc(-c2nc3ccc(O)cc3s2)cc1 [PITTSBURGH COMPOUND B UNLABELLED]
- ID [3]: 0.018%
- ID [5]: 0.21%

Structure (SMILES): Cc1ccc2nc(-c3ccc(N)cc3)sc2c1
- chromatographic logD [2]: 2.4
- Ki [4]: 9.5 nM

Structure (SMILES): N#Cc1ccc2nc(-c3ccc(N)cc3)sc2c1
- chromatographic logD [2]: 1.8
- Ki [4]: 64 nM

Structure (SMILES): COc1ccc2nc(-c3ccc(N(C)C)cc3)sc2c1
- Ratio [1]: 1.1
- chromatographic logD [2]: 3.3
- ID [3]: 0.14%
- Ki [4]: 1.9 nM
- ID [5]: 0.16%

Structure (SMILES): COc1ccc2nc(-c3ccc(N)cc3)sc2c1
- Ratio [1]: 3.8
- chromatographic logD [2]: 1.9
- ID [3]: 0.084%
- Ki [4]: 7 nM
- ID [5]: 0.32%

Structure (SMILES): Nc1ccc(-c2nc3ccccc3s2)cc1
- chromatographic logD [2]: 2
- Ki [4]: 37 nM

Structure (SMILES): Cc1ccc2nc(-c3ccc(N(C)C)cc3)sc2c1
- Ratio [1]: 0.52
- chromatographic logD [2]: 3.8
- ID [3]: 0.15%
- Ki [4]: 64 nM
- ID [5]: 0.078%

Structure (SMILES): CN(C)c1ccc(-c2nc3ccc(O)cc3s2)cc1
- Ratio [1]: 3
- chromatographic logD [2]: 2
- ID [3]: 0.1%
- Ki [4]: 4.4 nM
- ID [5]: 0.32%

Structure (SMILES): CNc1ccc(-c2nc3ccc(Br)cc3s2)cc1
- Ratio [1]: 1
- chromatographic logD [2]: 3.6
- ID [3]: 0.12%
- Ki [4]: 1.7 nM
- ID [5]: 0.12%

Structure (SMILES): CNc1ccc(-c2nc3ccc(OC)cc3s2)cc1
- Ratio [1]: 3.2
- chromatographic logD [2]: 2.6
- ID [3]: 0.1%
- Ki [4]: 4.9 nM
- ID [5]: 0.33%

Structure (SMILES): CN(C)c1ccc(-c2nc3ccccc3s2)cc1
- Ratio [1]: 2.5
- chromatographic logD [2]: 3.4
- ID [3]: 0.078%
- Ki [4]: 4 nM
- ID [5]: 0.19%

Structure (SMILES): CNc1ccc(-c2nc3ccc(C)cc3s2)cc1
- chromatographic logD [2]: 3.1
- ID [3]: 0.083%
- ID [5]: 0.22%

Structure (SMILES): CN(C)c1ccc(-c2nc3ccc(Br)cc3s2)cc1
- Ratio [1]: 0.49
- chromatographic logD [2]: 4.4
- ID [3]: 0.11%
- Ki [4]: 2.9 nM
- ID [5]: 0.054%

Structure (SMILES): Nc1ccc(-c2nc3ccc(O)cc3s2)cc1
- Ki [4]: 46 nM

Structure (SMILES): CNc1ccc(-c2nc3ccccc3s2)cc1
- chromatographic logD [2]: 2.7
- ID [3]: 0.057%
- ID [5]: 0.43%

Structure (SMILES): CN(C)c1ccc(-c2nc3ccc(C#N)cc3s2)cc1
- Ratio [1]: 2.5
- chromatographic logD [2]: 3.2
- ID [3]: 0.097%
- Ki [4]: 11 nM
- ID [5]: 0.24%
